Assay results from different studies.
Each line is one published result; the experiments were not run side by side.
Target: Activin receptor type-1B (ACVR1B, Homo sapiens, UniProt P36896)
One construct used (P36896 24-505): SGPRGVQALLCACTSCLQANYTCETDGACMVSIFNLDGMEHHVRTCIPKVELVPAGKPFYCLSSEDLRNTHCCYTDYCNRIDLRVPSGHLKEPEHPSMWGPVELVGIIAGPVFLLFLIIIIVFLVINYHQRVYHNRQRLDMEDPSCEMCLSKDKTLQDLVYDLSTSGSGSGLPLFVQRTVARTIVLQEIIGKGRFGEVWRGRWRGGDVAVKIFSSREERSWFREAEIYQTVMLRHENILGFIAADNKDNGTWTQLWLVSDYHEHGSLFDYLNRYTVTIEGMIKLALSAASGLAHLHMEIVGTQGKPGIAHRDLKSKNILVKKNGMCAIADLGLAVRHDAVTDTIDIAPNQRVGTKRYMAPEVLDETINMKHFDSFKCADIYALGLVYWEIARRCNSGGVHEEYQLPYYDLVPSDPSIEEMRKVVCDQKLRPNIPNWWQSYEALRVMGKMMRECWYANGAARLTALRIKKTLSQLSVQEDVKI

| Compound | effect on | action | technique | tested at | quantity | result |
| --- | --- | --- | --- | --- | --- | --- |
| CC1(C)NC(=O)c2[nH]c3c(Cl)c(Cl)ccc3c2C1C#N (stereo not shown) | thermal stability | – | DSF | 10 µM | ΔTm | 1.6 °C |
| C[C@H](c1ccc(F)cc1)N(Cc1cccc(C(=O)O)c1)C(=O)c1cnc2ccccc2c1 | cell-free assay | – | competition with immobilised ligand | 1 µM | remaining binding | 100% |
| Cc1sc(C(=O)NC2COC2)cc1-n1cc(NC(=O)Nc2c(F)cccc2Cl)cn1 | enzyme activity | inhibitor | – | 10 µM | remaining activity | 78.5% |
| CN(C)C1CCN(CC#Cc2nn(C3CCCC3)c3nc(NCc4ccccc4)ncc23)C1 (stereo not shown) | enzyme activity | inhibitor | FRET | 10 µM | inhibition | -8% |
| O=C1Nc2ccc(Cl)cc2C1=Cc1cc(Cl)c(O)c(Cl)c1 | cell-free assay | – | – | 0.5 µM | remaining signal | 127% |
| Cn1c2c(c3ccc(Cl)c(Cl)c31)C(C#N)C1(CCOCC1)NC2=O (stereo not shown) | thermal stability | – | DSF | 10 µM | ΔTm | 0.2 °C |
| Clc1ccc(Nc2nnc(Cc3ccncc3)c3ccccc23)cc1 | cell-free assay | – | – | 0.5 µM | remaining signal | 108% |
| CSc1cccnc1N1CCN(Cc2nc3ccccc3[nH]2)CC1 | cell-free assay | – | competition with immobilised ligand | 1 µM | remaining binding | 100% |
| COc1cc(Cl)c(C(=O)N[C@@H](CN[C@H]2CC[C@@H](N)CC2)Cc2ccc(C#N)cc2)cc1-c1ccc(CN[C@H](C)c2ccc(C)cc2)o1 | enzyme activity | inhibitor | – | 1 µM | remaining activity | 92% |
| CCOCCn1cc(C(=O)Nc2ccc(-n3nc(-c4cccnc4)cc3C(F)(F)F)cn2)ccc1=O | cell-free assay | – | competition with immobilised ligand | 1 µM | remaining binding | 79% |
| CC(C)(O)[C@H]1CC[C@H](Nc2ccc3ncc(-c4cccc(C(F)(F)F)c4)n3n2)CC1 | enzyme activity | inhibitor | – | 1 µM | remaining activity | 100% |
| Cn1cc(Cl)c2c(Oc3c(F)cc(Nc4cc(Cl)nc(N)n4)cc3F)ccnc21 | cell-free assay | – | competition with immobilised ligand | 0.1 µM | remaining binding | 98% |
| CC(C)(C)c1nc(-c2cccc(NS(=O)(=O)c3c(F)cccc3F)c2F)c(-c2ccnc(N)n2)s1 | enzyme activity | inhibitor | radiometric | 1 µM | remaining activity | 22% |
| Cc1ccc(C(=O)Nc2ccc(CN3CCN(C)CC3)c(C(F)(F)F)c2)cc1C#Cc1cnc2cccnn12 | enzyme activity | – | – | 23.5 nM | remaining activity | 100% |
| Cc1ccc(Nc2nccc(N(C)c3ccc4c(C)n(C)nc4c3)n2)cc1S(N)(=O)=O | cell-free assay | inhibitor | – | 10 µM | inhibition | 17% |
| Cn1c2c(c3ccc(Cl)c(Cl)c31)C(C#N)C(C)(C)NC2=O (stereo not shown) | thermal stability | – | DSF | 10 µM | ΔTm | 2.9 °C |
| O=c1cc(-c2cccc3c2Sc2ccccc2S3)oc(N2CCOCC2)c1 | enzyme activity | inhibitor | – | 0.5 µM | remaining activity | 114% |
| Cn1c2c(c3ccc(Cl)c(Cl)c31)C(C#N)C1(CCN(C(=O)OC(C)(C)C)CC1)NC2=O (racemic) | thermal stability | – | DSF | 10 µM | ΔTm | -0.1 °C |
| O=C(N1CCS(=O)(=O)CC1)N1C[C@H](c2ccc(OC(F)(F)F)cc2)C[C@H](c2nc(C3CC3)no2)C1 | cell-free assay | – | competition with immobilised ligand | 1 µM | remaining binding | 100% |
| COc1cc(-c2cc(-c3ccc(N4CCNCC4)cc3)cnc2C)cc(OC)c1OC | enzyme activity | inhibitor | – | 1 µM | inhibition | 36% |
| COc1cc2ncnc(Nc3ccc(Oc4ccccc4)c(C)c3C)c2cc1OC | enzyme activity | inhibitor | – | 1 µM | inhibition | -3% |
| O=C(O)[C@@H]1[C@@H](Cn2nnc3ccccc3c2=O)CC[C@H]1C(=O)c1ccc(OCCC2CCOCC2)cc1 | cell-free assay | – | competition with immobilised ligand | 1 µM | remaining binding | 100% |
| CNC(=O)c1cc(Oc2ccc(NC(=O)Nc3ccc(Cl)c(C(F)(F)F)c3)cc2)ccn1 | cell-free assay | inhibitor | – | 0.3 µM | inhibition | -6% |
| c1ccc(N2CCN(Cc3nc4ccccc4[nH]3)CC2)nc1 | cell-free assay | – | competition with immobilised ligand | 1 µM | remaining binding | 85% |
| CCCS(=O)(=O)Nc1ccc(F)c(C(=O)c2c[nH]c3ncc(-c4ccc(Cl)cc4)cc23)c1F | enzyme activity | inhibitor | – | 1 µM | inhibition | < 10% |
| Nc1ncnc2occ(-c3ccc(NC(=O)Nc4cc(C(F)(F)F)ccc4F)cc3)c12 | cell-free assay | – | – | 20 µM | remaining signal | 99% |
| CS(=O)(=O)Nc1cccc(-c2csc(NC(=O)CSc3nc4nccnc4c(=O)n3CCc3ccccc3)n2)c1 | enzyme activity | inhibitor | – | 10 µM | inhibition | 2% |
| C[C@@H](c1cccc(C#N)c1)n1cc(Cl)cc(C(N)=O)c1=N | cell-free assay | – | competition with immobilised ligand | 1 µM | remaining binding | 100% |
